FXIa inh = inhibitors of human coagulation factor XIa; purified FXIa, Boc-Glu-Ala-Arg-AMC fluorogenic substrate; inhibition, % at 5 µM; 220,000 tested, 0.14% active; AID 798;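 active = inhibition of at least 40%; inactive = inhibition below 40%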;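 also: fluorescence of freed AMC excited at 355 nm; 0% = enzyme without compound and 100% = no enzyme blank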
KLK5 inh = inhibitors of human kallikrein 5; Q9Y337; recombinant hK5, fluorogenic AMC substrate cleavage; inhibition, % at 5 µM; 210,000 tested, 0.59% active;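 active = inhibition of 40% or more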;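 also: 0% = enzyme controls without compound and 100% = no-enzyme blanks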
Target sequence (Q9Y337 67-293 limits assumed): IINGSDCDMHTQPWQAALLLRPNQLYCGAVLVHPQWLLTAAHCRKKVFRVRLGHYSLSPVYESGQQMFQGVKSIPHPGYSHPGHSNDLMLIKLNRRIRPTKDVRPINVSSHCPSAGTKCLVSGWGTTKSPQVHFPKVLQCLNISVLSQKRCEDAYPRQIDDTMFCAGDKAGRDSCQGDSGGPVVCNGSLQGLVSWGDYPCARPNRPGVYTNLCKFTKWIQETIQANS
thrombin 1536 = inhibitors of human thrombin; alpha-thrombin, Boc-VPR-AMC fluorogenic substrate cleavage; inhibition, % at 5 µM; 220,000 tested, 0.26% active;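 active = inhibition at or above 40%; inactive = inhibition below 40%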;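 also: 0% = enzyme with no compound and 100% = wells without enzyme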
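Material: human alpha-thrombin protein. Incubation: reaction at ambient temperature. Technique: fluorescence of released AMC, ex 355 nm, em 460 nm. Control set: no-compound enzyme wells and no-enzyme blanks. Also added: Boc-VPR-AMC substrate, 15 µM final. Buffer or medium: pH 7.5 Tris (50 mM) with NaCl 150 mM, Tween 20 0.05%.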
FXIIa inh 1536 = inhibitors of human coagulation factor XIIa; P00748; purified FXIIa, Boc-QGR-AMC fluorogenic substrate, 2 h; inhibition, % at 5 µM; 220,000 tested, 0.3% active; AID 800; in the data active = inhibition above about 40%;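 also: 0% = enzyme with no compound and 100% = blank without enzyme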
Active calls of the source: *; i = inactive; x = not tested or not shown. Rows were chosen to be rich in hits. Some 1% of all compounds tested hit in one or more screens of this group.

SMILES | FXIa inh | KLK5 inh | thrombin 1536 | FXIIa inh 1536
CCCCCCN=C1CC(C)(C)CC(=O)/C1=C(/O)CCC | 1.5 | 2.1 | -0.7 | 8.8
c1cncc(-c2csc(NCc3ccco3)n2)c1 | 15.3 | 11.2 | 1.4 | 45.7*
Cc1cc([N+](=O)[O-])nn1CCCC(=O)Nc1cccc(Cl)c1Cl | -9.8 | 0.3 | -14.2 | 2.6
Cn1c(N)c(C(=O)/C=C/c2ccccc2)c(=O)[nH]c1=O | 2.8 | 2.6 | -0.8 | 9.7
CC1CCCN(C(=O)C2CCCN(S(=O)(=O)c3cccc4nsnc34)C2)C1 (stereo not given) | -1.3 | -14.4 | -9.8 | 44.1*
O=C(NCCN1C(=O)C2C3C=CC(C3)C2C1=O)Nc1ccccc1 (stereo not given) | 4.8 | 38.9 | 18.0 | 106.8*
CC(OC(=O)c1cccs1)C(=O)NCc1ccc2c(c1)OCO2 (stereo not given) | -4.9 | -5.8 | -6.9 | -3.0
CCCCc1c(C)nc2ccc(Br)cc2c1SCCC#N | 10.2 | 47.3* | 98.8* | 6.7
O=C(NCCCn1ccnc1)c1cc2cc([N+](=O)[O-])ccc2oc1=O | 3.9 | -11.4 | -7.6 | 7.8
c1ccc(-c2n[nH]c3c2CCC3)cc1 | 7.5 | 50.5* | 12.0 | 19.8
Cc1cc(C)c(S(=O)(=O)N2CCCOC2CNC(=O)C(=O)NCc2cccnc2)c(C)c1 (stereo not given) | -2.0 | -2.2 | -1.0 | 11.0
Cc1occc(=O)c1OC(=O)Nc1ccc(Cl)c(Cl)c1 | 39.2 | 47.5* | 26.6 | 4.6
COCC(=O)n1nc(-c2ccccc2)nc1NCc1cccs1 | 3.1 | 5.7 | 85.7* | 10.5
COC(=O)c1cccc(NC(=O)CSc2ncn[nH]2)c1 | 44.3* | -2.2 | 1.9 | 54.3*
O=C(Nc1cccc(Br)c1)c1ccc(OC2CSC2)cc1 | 0.6 | -1.6 | -9.0 | 10.6
COc1cccc(/C=N/NC(=O)c2[nH]c(C)c(C(=O)N/N=C/c3cccc(OC)c3O)c2C)c1O | 40.3* | -158.8 | 2.6 | 18.6
CNC(=O)NNC(=O)c1nc(-c2ccccc2)c(C)o1 | 33.0 | 42.3* | 24.5 | 26.9
N#CCn1c(C2CCCCC2)nc2ccccc2c1=O | 2.4 | -9.1 | -0.2 | 7.2
COc1ccc(Cl)cc1NC(=O)Nn1cnnc1 | -20.4 | 5.3 | -5.3 | 4.3
COc1ccccc1OCc1ccc(C(=O)Nc2ccc(Cl)cn2)o1 | -0.2 | 3.5 | -3.6 | 11.4
O=C(O)CCNC(=S)Nc1cccc(F)c1 | -6.7 | -4.7 | -7.3 | -5.5
O=C(N/N=C/c1ccc(O)c(O)c1O)/C(=C/c1ccc([N+](=O)[O-])cc1)NC(=O)c1ccccc1 | 27.0 | i | 5.6 | 41.2*
Cc1ccc(NC(=O)/C=C\C(=O)NCC(=O)O)cc1C | 6.1 | -19.0 | -3.6 | 12.0
COc1cc(NS(=O)(=O)c2ccc(NC(C)=O)cc2)ncn1 | 5.9 | -6.9 | -1.2 | 13.9
CCC(=O)NNC(=O)c1cc(COc2cc(Cl)cc(Cl)c2)on1 | -2.4 | 1.2 | -0.8 | 6.8
SMILES | FXIa inh | KLK5 inh | thrombin 1536 | FXIIa inh 1536
Cc1cc(-c2n[nH]c(=S)n2/N=C/c2ccc(Cl)c([N+](=O)[O-])c2)n[nH]1 | 3.6 | -6.8 | -8.7 | 4.1
Cc1ccc(S(=O)(=O)N2CCN(CC(=O)N/N=C\c3ccccn3)CC2)cc1 | -4.5 | 2.5 | 20.4 | 9.2
Cc1ccc(C(=O)OCC(=O)NC(=O)c2cccn2C)cc1 | 1.8 | -2.8 | 6.0 | 17.8
COc1ccc(N(Cc2cc3ccccc3[nH]c2=O)C(=O)C2CCCO2)cc1 (stereo not given) | -0.3 | 4.7 | 2.3 | 7.1
CC(=O)c1ccc(OCC(O)CN2CCC(C)CC2)cc1 (stereo not given) | 6.8 | -6.7 | -1.3 | 10.9
Cc1cc(C)c(C)c(S(=O)(=O)Nc2ccccc2C(=O)NCCCn2ccnc2)c1C | 7.0 | -6.2 | 3.9 | 14.9
CCC(C)NC(=O)c1cnc2n(c1=O)CCS2 (stereo not given) | 9.1 | 0.4 | -0.9 | 16.9
Cc1ccc(C)n1-c1ccc(C(=O)NCC2CCCO2)cc1 (stereo not given) | 7.9 | -17.2 | 2.5 | 18.3
Cc1onc(-c2c(F)cccc2Cl)c1C(=O)N1CCOC12CCCCC2 | -1.9 | 0.4 | -1.2 | 7.0
CC(=O)Oc1ccc2ccc(=O)oc2c1 | 2.0 | -13.0 | 2.4 | 12.4
CC(=O)c1cccc(NC(=O)c2csc(-n3nc(C)cc3C(F)(F)F)n2)c1 | 10.7 | 55.5* | 19.4 | 20.9
COc1cccc(N2CCN(C3CC(=O)N(c4ccc(F)c(Cl)c4)C3=O)CC2)c1 (stereo not given) | -4.1 | 44.0* | 0.1 | -3.0
Cc1cccc(NC(=O)CSCc2c(C)noc2C)c1C | 34.6 | 7.9 | 0.2 | 56.1*
CCN(CC)CCN1C(=O)c2ccccc2NC1c1ccc(F)cc1 (stereo not given) | 0.5 | -72.2 | -2.7 | 4.5
O=C(O)c1cc(-c2ccc3c(c2)OCO3)nc2ccccc12 | 9.1 | -5.8 | 1.8 | 14.9
N/C(=N\OC(=O)c1cccc(Cn2cc(C(F)(F)F)ccc2=O)c1)c1ccccc1 | 4.3 | 1.1 | 0.6 | 14.8
CCn1c(C)nc2cc(C(=O)N/N=C(\C)c3ccc(OC)cc3O)ccc21 | 42.6* | 30.3 | 57.8* | 35.6
Cc1cc(C(=O)OCC(=O)c2cccc([N+](=O)[O-])c2)c2cccc(C)c2n1 | -12.8 | -10.8 | 60.7* | 3.0
CC(NC(=O)COc1ccccc1)C(c1cccs1)N1CCCC1 (stereo not given) | -0.6 | 3.3 | -2.2 | 9.5
COc1ccccc1-c1cc2nc(C)cc(C)n2n1 | 3.1 | 1.9 | -0.6 | 6.7
CCOc1ccc(-c2nc(C#N)c(NCC(C)C)o2)cc1 | -8.6 | 150.8* | -3.3 | -11.7
CC(=O)NNC(=O)c1nc(-c2ccccc2)c(C)o1 | -0.4 | -4.7 | 2.2 | 8.8
Cc1nc(Cl)c(C#N)cc1-c1ccccc1 | 12.1 | 57.2* | 28.1 | 18.0
NC(=O)c1ccsc1NC(=O)c1nc(-c2ccccc2)n(-c2ccccc2)n1 | 2.5 | -36.9 | 44.1* | 8.3
O=[N+]([O-])c1ccc(OCCO)c(P(=O)(c2ccccc2)c2ccccc2)c1 | 69.6* | 33.2 | 7.0 | 24.3
SMILES | FXIa inh | KLK5 inh | thrombin 1536 | FXIIa inh 1536
Cc1ccc(Nc2ncnc3c2nnn3Cc2ccccc2)cc1 | -7.0 | 0.6 | -4.5 | 1.0
COc1cc(C(=O)O/N=C2\C=CC(=O)C(C)=C2)cc(OC)c1OC | 12.4 | 1.2 | 3.8 | 96.2*
Fc1ccc(-c2csc3ncnc(Nc4ccc(N5CCOCC5)cc4)c23)cc1 | -4.1 | 41.9* | -2.5 | -12.9
COC(=O)C(C)NC(=O)C1CCCN1S(=O)(=O)c1cc(C)c(Cl)cc1C (stereo not given) | 5.5 | 48.9* | 17.1 | 48.3*
CCN(CC)c1ccc(NC2CC(=O)N(CCc3ccc(OC)cc3)C2=O)cc1 (stereo not given) | 22.4 | 20.2 | 23.5 | 25.1
Cc1ccc(Oc2cnc3ccccc3n2)cc1 | 3.3 | -10.7 | 2.4 | 11.0
Cc1ccc2nc(NC(=O)CC3Oc4ccccc4NC3=O)sc2c1 (stereo not given) | -2.4 | -2.1 | -3.8 | 6.2

Assay outcomes (PubChem)
